Measured values pooled from the literature.
Protocols differ between the studies behind these lines.
Organism: Staphylococcus aureus
Read-out: microbial growth

O=C(O)CN1C(=O)/C(=C/c2c3ccccc3c(-c3ccc(N(c4ccccc4)c4ccccc4)cc3)c3ccccc23)NC1=S  MIC (broth dilution; ATCC25923): > 1000 µg/mL
O=C(CCCCCCCC[P+](c1ccccc1)(c1ccccc1)c1ccccc1)Nc1cc(O)c(O)c(O)c1.[Br-]  MIC (broth dilution; ATCC43300 MRSA; 18 h): 16 µg/mL
CN[C@H](CC(C)C)C(=O)N[C@H]1C(=O)N[C@@H](CC(N)=O)C(=O)N[C@H]2C(=O)N[C@H]3C(=O)N[C@H](C(=O)N[C@H](C(=O)O)c4cc(O)cc(O)c4-c4cc3ccc4O)[C@H](O)c3ccc(c(Cl)c3)Oc3cc2cc(c3O[C@@H]2O[C@H](CO)[C@@H](O)[C@H](O)[C@H]2O[C@H]2C[C@](C)(N)[C@H](O)[C@H](C)O2)Oc2ccc(cc2Cl)[C@H]1O  MIC (broth dilution; ATCC29213): 1 µg/mL
Cc1cc2c([nH]c3ccccc32)c2c1C(=O)C=CC2=O  MIC (ATCC29213): 64 µg/mL
Cc1ccc2nc(-c3ccccc3O)[nH]c2c1  MIC (broth dilution; ATCC29213 MSSA): 128 µg/mL
CC1(C)S[C@@H]2[C@H](NC(=O)[C@H](N)c3ccccc3)C(=O)N2[C@H]1C(=O)O  MIC (broth dilution; 16339): 64 µg/mL
CC(C)Oc1c(NC(=O)c2ccc(NC(=O)[C@H](CC(N)=O)NC(=O)c3ccc(NC(=O)c4ccc(C#N)cc4)cc3)cc2)ccc(C(=O)O)c1O  MIC (ATCC29213): > 64 µg/mL
O=C(O)CN1C(=O)/C(=C/c2ccc(-c3ccc(N(c4ccccc4)c4ccccc4)cc3)c3ccccc23)NC1=S  MIC (broth dilution; ATCC6538): > 1000 µg/mL
OC(Cn1cncn1)(Cn1cncn1)c1ccc(F)cc1F  MIC (broth dilution; MB2865): > 128 µg/mL
COc1ccc(-c2nc3ccccc3n2Cc2ccccc2)cc1OC  MIC (broth dilution; ATCC29213 MSSA): 4 µg/mL
CO[C@H]1/C=C/O[C@@]2(C)Oc3c(C)c(O)c4c(O)c(c(/C=N/N5CCN(C)CC5)c(O)c4c3C2=O)NC(=O)/C(C)=C\C=C\[C@H](C)[C@H](O)[C@@H](C)[C@@H](O)[C@@H](C)[C@H](OC(C)=O)[C@@H]1C  MIC (broth dilution; ATCC29213; 24 h): 0.0078 µg/mL
CC[C@H](CO)Nc1nc(NCc2ccccc2)c2ncn(C(C)C)c2n1  MIC (NCTC8325): > 30 µM
O=[N+]([O-])c1cnc2ccc(F)cc2c1O  MIC: > 128 µg/mL
COc1c(C)c(OS(=O)(=O)c2ccc3ccccc3c2)c(C)c(OS(=O)(=O)c2ccc3ccccc3c2)c1C(=O)/C=C/c1ccccc1  MIC (broth dilution; ATCC25923): 5000 µg/mL
Oc1ccc(-c2nc(-c3ccc(F)cc3)c(-c3ccncc3)[nH]2)cc1  MIC (NCTC8325): > 30 µM
Cc1ccc(C)n1-c1ccc(-c2nnc(-c3cccc([N+](=O)[O-])c3)[nH]2)cc1  MIC (broth dilution; ATCC11632; 18 h): 8 µg/mL
C/C=C(\C)c1cc(O)c(C)c(OC(=O)c2c(C)c(Cl)c(O)c(Cl)c2O)c1  MIC (broth dilution; 16339): 8 µg/mL
COC1/C=C/OC2(C)Oc3c(C)c(O)c4c(O)c(c5c(nc6cc(C)ccn65)c4c3C2=O)NC(=O)/C(C)=C\C=C\C(C)C(O)C(C)C(O)C(C)C(OC(C)=O)C1C (stereo not shown)  MIC: ≤ 0.06 µg/mL
COc1cccc(OC)c1C(=O)N[C@@H]1C(=O)N2[C@@H]1SC(C)(C)[C@@H]2C(=O)O  MIC (broth dilution; ATCCBAA44): 1020 µg/mL
Cc1ccc(-n2nc(C(C)(C)C)cc2NC(=O)Nc2ccc(OCCN3CCOCC3)c3ccccc23)cc1  MIC (NCTC8325): > 30 µM
O=C1NC(=S)N/C1=C\c1ccc(-c2ccc(N(c3ccccc3)c3ccccc3)cc2)cc1  MIC (broth dilution; ATCC43300): > 1000 µg/mL
Cc1ccc2nc(-c3cccnc3)[nH]c2c1  MIC (broth dilution; ATCC29213 MSSA): 64 µg/mL
CC1(C)S[C@@H]2[C@H](NC(=O)COc3ccccc3)C(=O)N2[C@H]1C(=O)O  MIC (broth dilution; MRSA; 18 h; clinical isolate): > 128 µg/mL
Cc1ccc(C)n1-c1ccc(C(=O)NNC=O)cc1  MIC (broth dilution; ATCC11632; 18 h): 16 µg/mL
O=C(Nc1ncc([N+](=O)[O-])s1)C1CCCCC1  MIC (broth dilution; MRSA): 125 µM
CC(C)Oc1c(N)ccc(C(=O)Nc2ccc(C(=O)N[C@@H](CC(N)=O)C(=O)Nc3ccc(C(=O)Nc4ccc(C(=O)Nc5ccc(C(=O)O)cc5)c(O)c4OC(C)C)cc3)cc2)c1O  MIC (ATCC29213): > 64 µg/mL
COc1cccc(OC)c1C(=O)N[C@@H]1C(=O)N2[C@@H]1SC(C)(C)[C@@H]2C(=O)O  MIC (156; clinical isolate): 25 µM
O=C(O)c1cn(C2CC2)c2cc(N3CCNCC3)c(F)cc2c1=O  MIC: 1.6 µg/mL
CC1=NN(CNc2ccc(C(=O)O)cc2)C(=O)C1=NNn1c(-c2ccccc2)nc2ccccc2c1=O  MIC (broth dilution; 24 h): 50.5 µM
NCCCC[C@H](N)C(=O)Nc1ccc(-n2nc(C(F)(F)F)cc2-c2ccc3c(ccc4ccccc43)c2)cc1  MIC (broth dilution; ATCC29213; 24 h): 4 µg/mL
O=C1NC(=S)N/C1=C\c1c2ccccc2c(-c2ccc(N(c3ccccc3)c3ccccc3)cc2)c2ccccc12  MIC (broth dilution; ATCC25923): > 1000 µg/mL
Cc1ccc2nc(-c3ccc(F)cc3)[nH]c2c1  MIC (broth dilution; ATCC29213 MSSA): 64 µg/mL
CSc1nc2nnnc(O)c2s1  MIC: > 128 µg/mL
COc1cc(OC)c2cc(C(=O)NCc3ccc(Br)cc3)cc(O)c2c1  MIC (broth dilution; ATCC29213 MSSA): 32 µg/mL
COc1c(C)c(OC)c2c(c1C)OC(c1ccccc1)CC2=O (stereo not shown)  MIC (broth dilution; ATCC25923): 5000 µg/mL
CC(C)Oc1c(NC(=O)c2ccc(NC(=O)[C@H](CC(N)=O)NC(=O)c3ccc(NC(=O)c4cccc(N)c4)cc3)cc2)ccc(C(=O)Nc2ccc(C(=O)O)cc2)c1O  MIC (ATCC29213): > 64 µg/mL
O=C(Nc1ccc(Cl)c(C(F)(F)F)c1)N1CCc2ccccc2C1  MIC (NCTC8325; 24 h): 30 µM
O=C1NC(=S)S/C1=C\c1ccc(-c2ccc(N(c3ccccc3)c3ccccc3)cc2)c2ccccc12  MIC (broth dilution; ATCC6538): 500 µg/mL
C/C=C(\C)c1cc(OC(=O)c2c(C)c(Cl)c(O)c(Cl)c2O)c(C)c(O)c1C(=O)O  MIC (broth dilution; 16339): > 64 µg/mL
CC(C)Oc1c(NC(=O)c2ccc(NC(=O)[C@H](CC(N)=O)NC(=O)c3ccc(NC(=O)C(C)Sc4ccc(C#N)cc4)cc3)cc2)ccc(C(=O)Nc2ccc(C(=O)O)cc2)c1O (stereo partly shown)  MIC (ATCC29213): > 64 µg/mL
Cc1ccc2nc(-c3ccc([N+](=O)[O-])cc3)[nH]c2c1  MIC (broth dilution; ATCC29213 MSSA): 128 µg/mL
Nc1nccc(Oc2ccc(NC(=O)c3c[nH]cc(-c4ccc(F)cc4)c3=O)cc2F)c1Cl  MIC (NCTC8325): > 30 µM
CCCCCCC#Cc1cncc(-c2nnc(SCc3ccc(C#N)cc3)n2C)c1  MIC (MRSA; drug-resistant strain): ≥ 20 µg/mL
O=C(O)c1ccc(Nc2ncc3c(n2)-c2ccc(Cl)cc2C(c2c(F)cccc2F)=NC3)cc1  MIC (NCTC8325): > 30 µM
C/C=C(\C)c1cc(OC(=O)c2c(O)c(C)c(O)c(Cl)c2/C(C)=C/C)c(C)c(O)c1C(=O)O  MIC (broth dilution; CCARM3090): 64 µg/mL
CC(C)Oc1c(NC(=O)c2ccc(NC(=O)[C@H](CC(N)=O)NC(=O)c3ccc(NC(=O)c4ccc([N+](=O)[O-])c5cccnc45)cc3)cc2)ccc(C(=O)Nc2ccc(C(=O)O)cc2)c1O  MIC (ATCC29213): > 64 µg/mL
CO[C@H]1C[C@@H]2CC[C@@H](C)[C@@](O)(O2)C(=O)C(=O)N2CCCC[C@H]2C(=O)O[C@H]([C@H](C)C[C@@H]2CC[C@@H](OCCO)[C@H](OC)C2)CC(=O)[C@H](C)/C=C(\C)[C@@H](O)[C@@H](OC)C(=O)[C@H](C)C[C@H](C)/C=C/C=C/C=C/1C  MIC (NCTC8325): > 30 µM
O=C(O)c1cn(C2CC2)c2cc(N3CCNCC3)c(F)cc2c1=O  MIC (broth dilution; ATCC29213 MSSA): 8 µg/mL
Cc1cc(Cl)cc2sc(N(CCCn3ccnc3)C(=O)c3ccc[nH]3)nc12  MIC (ATCC25923): 1.3 µM
Cc1cccc(-c2[nH]c(C(C)(C)C)nc2-c2ccc3nccnc3c2)n1  MIC (NCTC8325): > 30 µM
C/C(=C\c1ccc(C#N)cc1)C(=O)Nc1ccc(C(=O)N[C@@H](CC(N)=O)C(=O)Nc2ccc(C(=O)Nc3ccc(C(=O)Nc4ccc(C(=O)O)cc4)c(O)c3OCC(C)C)cc2)cc1  MIC (ATCC29213): 0.06 µg/mL
Brc1ccc(NCc2ccc(Oc3ccccn3)cc2)cc1  MIC: > 6.2 µg/mL
NC[C@H]1O[C@H](O[C@H]2[C@H](O)[C@@H](O[C@H]3O[C@H](CO)[C@@H](O)[C@H](N)[C@H]3O)[C@H](N)C[C@@H]2N)[C@H](N)C[C@@H]1O  MIC (147; clinical isolate): 6.25 µM
CC(C)Oc1c(NC(=O)c2ccc(NC(=O)[C@H](CC(N)=O)NC(=O)c3ccc(NC(=O)c4ccc(C#N)cn4)cc3)cc2)ccc(C(=O)Nc2ccc(C(=O)O)cc2)c1O  MIC (ATCC29213): ≤ 0.03 µg/mL
CSc1ccc(-c2nc3ccc(C)cc3[nH]2)cc1  MIC (broth dilution; ATCC29213 MSSA): 16 µg/mL
C/C=C(\C)c1cc(O)c(C)c(OC(=O)c2c(C)cc(O)c(Cl)c2O)c1  MIC (MRSA): 8 µg/mL
COc1ccc(-c2nc3ccccc3[nH]2)cc1O  MIC (broth dilution; ATCC29213 MSSA): 128 µg/mL
Cc1ccc2cccc(C(=O)O)c2c1  MIC: > 128 µg/mL
